{"data": "Published values from different studies", "target": "Serine/threonine-protein kinase STK11 (STK11, Homo sapiens, UniProt Q15831)", "Residues used in one study (Q15831 1-433)": "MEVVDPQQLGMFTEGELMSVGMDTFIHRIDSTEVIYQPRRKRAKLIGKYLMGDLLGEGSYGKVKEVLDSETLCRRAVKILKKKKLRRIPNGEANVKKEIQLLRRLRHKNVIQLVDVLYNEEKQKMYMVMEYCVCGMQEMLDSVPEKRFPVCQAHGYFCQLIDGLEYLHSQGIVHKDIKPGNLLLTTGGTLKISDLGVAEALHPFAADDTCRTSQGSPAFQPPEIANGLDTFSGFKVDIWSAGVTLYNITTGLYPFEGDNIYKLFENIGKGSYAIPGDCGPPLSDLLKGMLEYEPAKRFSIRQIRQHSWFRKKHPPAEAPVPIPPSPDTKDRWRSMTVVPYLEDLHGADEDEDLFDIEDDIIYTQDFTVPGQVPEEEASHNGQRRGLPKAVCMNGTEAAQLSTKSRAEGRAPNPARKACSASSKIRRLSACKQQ", "note": "Compare with care: the assays were run in different laboratories."}
{"Structure (SMILES)": "O=C(O)c1cc(-c2ccc(C3CCNCC3)cc2)c2ccc(-c3ccc(C(F)(F)F)cc3)cc2c1", "test": "cell-free assay, competition with immobilised ligand", "setting": "1 µM", "remaining binding [%]": 100}
{"Structure (SMILES)": "FC(F)(F)Oc1cccc(-c2cnc3ccc(-c4ccncc4)nn23)c1", "test": "cell-free assay, competition with immobilised ligand", "setting": "5 µM", "remaining binding [%]": 72}
{"Structure (SMILES)": "C[C@@H](c1ccc(-n2cnc3c(N)ncnc32)cc1)N1CCc2nn(C)c(Cc3ccccc3)c2C1=O", "test": "binding, competition with immobilised ligand", "setting": "0.1 µM", "remaining binding [%]": 100}
{"Structure (SMILES)": "CN(C)C(=O)Cn1cc(-c2nc([C@@](C)(c3ccc(-c4cnc(N)nc4)cc3)C3CC3)no2)cn1", "test": "cell-free assay, competition with immobilised ligand", "setting": "1 µM", "remaining binding [%]": 77}
{"Structure (SMILES)": "COc1ccnn2ncc(-c3ccnc(N(C)C)n3)c12", "test": "binding", "setting": "1 µM", "remaining binding [%]": 91}
{"Structure (SMILES)": "O=C(c1ccc(Nc2ncc(Cl)c(-c3cc4ccccc4s3)n2)cc1)N1CCC(N2CCCC2)CC1", "test": "binding, competition with immobilised ligand", "setting": "1 µM", "remaining binding [%]": 1.6}
{"Structure (SMILES)": "F[C@@H]1CCN(c2nccc(-c3cnn4ncccc34)n2)C1", "test": "binding", "setting": "1 µM", "remaining binding [%]": 100}
{"Structure (SMILES)": "O=C(NCCCN1CCOCC1)c1ccc(Nc2ncc(Cl)c(-c3ccc(Cl)s3)n2)cc1", "test": "binding, competition with immobilised ligand", "setting": "1 µM", "remaining binding [%]": 0}
{"Structure (SMILES)": "C[C@@H]1CN(c2ccc3ncc(-c4ccc5[nH]nc(C6CC6)c5c4)n3n2)C[C@H](C)O1", "test": "binding, competition with immobilised ligand", "setting": "0.5 µM", "remaining binding [%]": 94}
{"Structure (SMILES)": "Cc1nc(C2CCN(C(=O)c3ccc(OC(F)(F)F)cc3N)CC2)c2ncc(N3CCN(C)CC3)cc2n1", "test": "cell-free assay, competition with immobilised ligand", "setting": "1 µM", "remaining binding [%]": 100}
{"Structure (SMILES)": "O=C(NCC1CCOCC1)c1n[nH]cc1NC(=O)c1c(F)cccc1F", "test": "binding, competition with immobilised ligand", "setting": "1 µM", "remaining binding [%]": 100}
{"Structure (SMILES)": "O=C(Nc1cccnn1)N1CCC(=Cc2cccc(Oc3ccc(C(F)(F)F)cn3)c2)CC1", "test": "cell-free assay, competition with immobilised ligand", "setting": "1 µM", "remaining binding [%]": 100}
{"Structure (SMILES)": "Nc1ncc2c(n1)-c1c([nH]c3ccc(C#CC4CC4)cc13)CCCC2", "test": "binding, competition with immobilised ligand", "setting": "1 µM", "remaining binding [%]": 100}
{"Structure (SMILES)": "CC1CCCN1c1nccc(-c2cnn3ncccc23)n1 (stereo not drawn)", "test": "binding", "setting": "1 µM", "remaining binding [%]": 100}
{"Structure (SMILES)": "O=C(c1ccc(Nc2nccc(-c3cc4ccccc4s3)n2)cc1)N1CCC(N2CCCC2)CC1", "test": "binding, competition with immobilised ligand", "setting": "1 µM", "remaining binding [%]": 4.3}
{"Structure (SMILES)": "c1cncc(-c2cccc(Nc3nccc(NC4CCCCC4)n3)c2)c1", "test": "binding, competition with immobilised ligand", "setting": "10 µM", "remaining binding [%]": 100}
{"Structure (SMILES)": "CN(C)c1nccc(-c2cnc3ncccn23)n1", "test": "binding", "setting": "1 µM", "remaining binding [%]": 100}
{"Structure (SMILES)": "Cc1cc(NC(=O)c2cccc(S(F)(F)(F)(F)F)c2)cc(-n2ccn3nc(-c4cccnc4)cc23)c1", "test": "cell-free assay, competition with immobilised ligand", "setting": "1 µM", "remaining binding [%]": 100}
{"Structure (SMILES)": "C[C@H]1CCN(c2nccc(-c3cnn4ncccc34)n2)C1", "test": "binding", "setting": "1 µM", "remaining binding [%]": 80}
{"Structure (SMILES)": "N#Cc1ccccc1CSc1nnc2c(n1)[nH]c1ccccc12", "test": "binding, competition with immobilised ligand", "setting": "10 µM", "remaining binding [%]": 87}
{"Structure (SMILES)": "O=C(O)[C@@H]1[C@@H](Cn2nnc3ccccc3c2=O)CC[C@H]1C(=O)c1ccc(OCCC2CCOCC2)cc1", "test": "cell-free assay, competition with immobilised ligand", "setting": "1 µM", "remaining binding [%]": 94}
{"Structure (SMILES)": "COc1cnc(Nc2cccc(S(N)(=O)=O)c2)nc1N1CCN(c2ccccc2)CC1", "test": "binding, competition with immobilised ligand", "setting": "1 µM", "remaining binding [%]": 82}
{"Structure (SMILES)": "C[C@H](c1ccc(F)cc1)N(Cc1cccc(C(=O)O)c1)C(=O)c1cnc2ccccc2c1", "test": "cell-free assay, competition with immobilised ligand", "setting": "1 µM", "remaining binding [%]": 100}
{"Structure (SMILES)": "c1cnn2ncc(-c3ccnc(N4CCC45COC5)n3)c2c1", "test": "binding", "setting": "1 µM", "remaining binding [%]": 84}
